# Results collected from several papers.
# Each line is one published result; the experiments were not run side by side.
# Cell line: PC-3
# Read-out: cell growth or viability
Compound,test,setting,inhibition [%]
O=C(CN1C(=O)/C(=C/c2ccc([N+](=O)[O-])cc2)SC1=S)Nc1ccccc1,MTT,10 µM,16.6
O=C(Nc1cccc(Cc2ccccc2)c1)C1CCCN(C(=O)c2cccc(-c3ccco3)c2)C1 (stereo not drawn),WST-1,100 µM,0
COc1ccc(C(=O)/C=C/c2cccc3ccccc23)cc1S(N)(=O)=O,SRB,10 µM,87
O=C(CN1C(=O)/C(=C/C2CC2)SC1=S)Nc1ccccc1,MTT,10 µM,24.1
COc1ccc(C(=O)/C=C/c2cccc(Br)c2)cc1S(N)(=O)=O,SRB,10 µM,135
O=C(CN1C(=O)/C(=C/c2ccc(F)cc2)SC1=S)Nc1ccccc1,MTT,10 µM,27.7
COc1ccc(C(=O)/C=C/c2c(F)cccc2Cl)cc1S(N)(=O)=O,SRB,10 µM,81
O=C(CN1C(=O)/C(=C/c2ccccc2)SC1=S)Nc1ccccc1,MTT,10 µM,43.8
COC(=O)c1cc(-c2cccc(NC(=O)C3CCCN(C(=O)c4cc(C(F)(F)F)cc(C(F)(F)F)c4)C3)c2)co1 (stereo not drawn),WST-1,100 µM,0
COc1ccccc1/C=C/C(=O)c1ccc(OC)c(S(N)(=O)=O)c1,SRB,10 µM,52
COC(=O)c1cccc(NC(=O)C2CCCN(C(=O)c3cc(C(F)(F)F)cc(C(F)(F)F)c3)C2)c1 (stereo not drawn),WST-1,100 µM,0
COc1ccc(C(=O)/C=C/c2cccc(Cl)c2)cc1S(N)(=O)=O,SRB,10 µM,68
O=C1Nc2ccccc2C1=NNc1nnc2n1N=C(c1ccccc1)CS2,SRB,10 µM,20
Cn1cnnc1-c1cccc(NC(=O)C2CCCN(C(=O)c3cc(C(F)(F)F)cc(C(F)(F)F)c3)C2)c1 (stereo not drawn),WST-1,100 µM,0
COc1cc(CNC(=O)CCCC/C=C/C(C)C)ccc1O,SRB,10 µM,19
